Measurements published in paper PMC9065995 (RSC Advances, 2019).
Values after ≈ are worked out from the molar mass of the structure shown. Starred links: 1 amine or outer side, 2 acyl side, 3 side chain; linkers in the order of their positions; H or OH if unused. Positions of bridges follow the written chain, without caps; N, C: chain ends. Non-standard residues stand in square brackets, D forms with d. Residues, ends and D or L forms follow the SMILES beside them. Chains are numbered I, II in the order given. Actinocin(9to1) = Cc1c2oc3c(C)ccc(C(=O)[*:1])c3nc-2c(C(=O)[*:2])c(N)c1=O; NMeV = CN[C@H](C(=O)O)C(C)C; Sar = CNCC(=O)O

Assays:
Format in all cases: cell-based
[1] = test system: U-87 MG; experiment: SRB cytostatic activity assay, U-87 MG; conditions: Homo sapiens, 72 h, read-out: Cytostatic activity IC50 U-87 MG
Method in brief: (§1)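 Media were EMEM (KB, HepG2, U-87), RPMI 1640 (HeLa), F-12K (A-549), DMEM (MCF-7) and fibroblast growth medium (HDF), all with 10% FBS, at 37 °C and 5% CO2. About 10^4 cells/well grew 24 h, then test compound was added at 0.1–20 μg mL−1 (six levels) for 72 h. Cells were TCA-fixed 1 h at 4 °C, stained with 0.4% SRB, solubilised in Tris, read at A490; IC50, N = 3.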

[2] = test system: HepG2; experiment: SRB cytostatic activity assay, HepG2; conditions: Homo sapiens, HepG2, 72 h, read-out: Cytostatic activity IC50 HepG2
Method in brief: as §1

[3] = test system: HDF; experiment: SRB cytostatic activity assay, normal control HDF; conditions: 72 h, read-out: Cytostatic activity IC50 HDF
Method in brief: as §1

[4] = test system: HeLa; experiment: SRB cytostatic activity assay, HeLa; conditions: Homo sapiens, 72 h, read-out: Cytostatic activity IC50 HeLa
Method in brief: as §1

[5] = test system: A-549; experiment: SRB cytostatic activity assay, A-549; conditions: Homo sapiens, A549, 72 h, read-out: Cytostatic activity IC50 A-549
Method in brief: as §1

[6] = test system: KB; experiment: SRB cytostatic activity assay, KB; conditions: Homo sapiens, 72 h, read-out: Cytostatic activity IC50 KB
Method in brief: as §1

Structure (SMILES)	IC50 [1]	IC50 [2]	IC50 [3]	IC50 [4]	IC50 [5]	IC50 [6]
Cc1c2oc3c(C)ccc(C(=O)N[C@@H]4C(=O)N[C@H](C(C)C)C(=O)N5CCC[C@H]5C(=O)N(C)CC(=O)N(C)[C@@H](C(C)C)C(=O)O[C@@H]4C)c3nc-2c(C(=O)N[C@@H]2C(=O)N[C@H](C(C)C)C(=O)N3CCC[C@H]3C(=O)N(C)CC(=O)N(C)[C@@H](C(C)C)C(=O)O[C@@H]2C)c(N)c1=O [Actinomycin, Actinomycin D] (I: T[dV]P[Sar][NMeV] / II: T[dV]P[Sar][NMeV]; ester I:1-I:C, II:1-II:C; linker I:N-II:N via Actinocin(9to1))	0.92 ± 0.59 µg/mL (≈ 0.733 µM)	1.19 ± 0.02 µg/mL (≈ 0.948 µM)	2.28 ± 0.11 µg/mL (≈ 1.82 µM)	1.13 ± 0.01 µg/mL (≈ 0.9 µM)	1.03 ± 0.83 µg/mL (≈ 0.82 µM)	1.07 ± 0.05 µg/mL (≈ 0.852 µM)
Nc1ccn([C@@H]2O[C@H](CO)[C@@H](O)[C@@H]2O)c(=O)n1 [Cytarabine]	1.03 ± 0.25 µg/mL (≈ 4.23 µM)	1.49 ± 0.04 µg/mL (≈ 6.13 µM)	1.94 ± 0.01 µg/mL (≈ 7.98 µM)	1.4 ± 0.08 µg/mL (≈ 5.76 µM)	1.17 ± 0.21 µg/mL (≈ 4.81 µM)	0.95 ± 0.02 µg/mL (≈ 3.91 µM)
